The record followed here is ChEMBL document CHEMBL1131129, “Geometrically and conformationally restrained cinnamoyl compounds as inhibitors of HIV-1 integrase: synthesis, biological evaluation, and molecular modeling” (J Med Chem, 1998).

Test [1] has as its target T1, Human immunodeficiency virus type 1 integrase (Human immunodeficiency virus 1, UniProt Q7ZJM1). Briefly: (§1) Compound concentration required to reduce HIV-1 Integrase 3'-processing activity by 50%.
A further test is filed under the species Homo sapiens. The test is described as follows: Fold increase in protein-linked DNA breaks (PLDB) with respect to untreated controls. The class given is functional. The procedure, abridged: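 KB cells labeled with [14C]thymidine (0.75 μCi/mL) for 48 h, trypsinized, resuspended at 3×10^5/mL, preincubated 1 h at 37 °C. […] Protein-linked DNA breaks quantified by K-SDS coprecipitation after SDS lysis, needle shearing, 65 °C incubation and 100 mM KCl precipitation. Expressed relative to untreated controls.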

The subject of another test is MT4. Briefly: Compound concentration required to reduce the exponential growth of MT-4 cells by 50%. As to conditions: Homo sapiens. The class given is functional. In short, it runs like this:
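Lymphoid MT-4 cells in suspension culture, grown at 37 °C under 5% CO2 in RPMI 1640 with 10% FCS, penicillin G and streptomycin, and checked for mycoplasma. Compounds were dissolved in DMSO as a 200 mM stock, then diluted. Cytotoxicity was read as viability of mock-infected cells by MTT. The CC50 is the concentration reducing exponential cell growth by 50%.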

The next test has as its system KB. Briefly: Compound concentration required to reduce the exponential growth of KB cells by 50%. The format is functional. Conditions: Homo sapiens.
For test [2], the target named is T1, Human immunodeficiency virus type 1 integrase. The description is as §1. In short, it runs like this:
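His-tagged HIV-1 IN expressed in E. coli BL21(DE3), Ni-purified with 5 mM CHAPS. Released GT dinucleotide recovered by DEAE filtration and counted. Mean of three independent determinations.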
This is another data set of the same source.

T1 sequence (Q7ZJM1 whole entry): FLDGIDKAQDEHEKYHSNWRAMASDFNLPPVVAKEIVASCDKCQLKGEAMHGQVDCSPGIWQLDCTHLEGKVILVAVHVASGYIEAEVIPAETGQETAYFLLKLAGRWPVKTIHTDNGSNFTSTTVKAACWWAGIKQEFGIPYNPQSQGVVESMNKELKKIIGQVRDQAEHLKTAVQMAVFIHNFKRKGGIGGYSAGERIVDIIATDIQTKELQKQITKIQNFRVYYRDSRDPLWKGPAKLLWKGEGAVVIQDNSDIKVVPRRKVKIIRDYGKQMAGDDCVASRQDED

For orientation: IC50 means the concentration at which inhibition is half-maximal. As a reminder, the CC50 is the concentration at which the toxic effect on the cells reaches its halfway point. Higher therefore signals lower toxicity to the cells. As to `CC[C@@]1(O)C(=O)OCc2c1cc1n(c2=O)Cc2cc3ccccc3nc2-1` [CAMPTOTHECIN], the IC50 in test [1] (read-out: IC50) is > 100 µM. The compound also displayed a Fold increase in the test filed under Homo sapiens of 3.5. The CC50 worked out at 0.01 µM in the test on MT4 and 0.006 µM in the test on KB.

With `O=C1/C(=C/c2ccc(O)c(O)c2)COC/C1=C\c1ccc(O)c(O)c1`, in test [1] (read-out: IC50), the half-maximal inhibitory concentration (IC50) came to 0.2 µM. The same compound yielded a Fold increase in the test listed under Homo sapiens of 0.9. The half-maximal cytotoxic concentration (CC50) amounted to 10 µM in the test with MT4 and 15 µM in the test on KB.

As to `O=C(/C=C/c1ccc(O)cc1)CC(=O)/C=C/c1ccc(O)cc1` [BISDEMETHOXYCURCUMIN], in test [1] (read-out: IC50), the IC50 was > 100 µM. In addition, in the test listed under Homo sapiens, the Fold increase turned out to be 0.9. Besides, the CC50 in the test with MT4 came to 13 µM; in the test on KB, 8.5 µM.

With `O=C1/C(=C/c2ccc(O)c(O)c2)CNC/C1=C\c1ccc(O)c(O)c1`, the IC50 in test [1] (read-out: IC50) is 0.2 µM. Further, the Fold increase in the test listed under Homo sapiens stood at 1.4. The cytotoxic concentration (CC50) in the test with MT4 is 21 µM; with KB, 32 µM.

On to `O=C(/C=C/c1ccc(O)cc1)/C=C/c1ccc(O)cc1`, for which the IC50 in test [1] (read-out: IC50) is > 100 µM. In addition, in the test listed under Homo sapiens, the Fold increase was determined as 1.1. Further, the CC50 in the test on MT4 was 1.6 µM; in the test with KB it was 7.4 µM.

Regarding `COc1cc(/C=C/C(=O)/C=C/c2ccc(O)c(OC)c2)ccc1O`, the IC50 in test [1] (read-out: IC50) was determined as 37 µM. In addition, the Fold increase in the test filed under Homo sapiens is 1.2. Also, the CC50 in the test with MT4 amounted to 1.4 µM; with KB, 8.5 µM.

Regarding `O=C(/C=C/c1ccc(O)c(O)c1)CCc1ccccc1`, in test [1] (read-out: IC50), the IC50 is > 100 µM. The compound also came in with a Fold increase in the test listed under Homo sapiens of 1. In addition, the values for the cytotoxic concentration (CC50) in the test on MT4 and in the test on KB were 15 µM and 30 µM, respectively.

As for `O=C1/C(=C/c2ccc(O)c(O)c2)CCC/C1=C\c1ccc(O)c(O)c1`, the concentration for half-maximal inhibition (IC50) in test [1] (read-out: IC50) was determined as 0.9 µM. In the test listed under Homo sapiens, the Fold increase was determined as 1.4. For the same compound, the CC50 in the test with MT4 came to 7.4 µM; in the test on KB it was 8.9 µM.

For `O=C1/C(=C/c2ccc(O)c(O)c2)Cc2ccccc21`, in the test listed under Homo sapiens, the Fold increase is 5.1. The 50% cytotoxic concentration (CC50) with MT4 was 5.5 µM; with KB, 9.2 µM. In test [2], this compound displayed a half-inhibitory concentration (IC50) of 86 µM.

Take `O=C1C(=Cc2ccc(O)c(O)c2)C(=O)c2ccccc21`: the half-maximal inhibitory concentration (IC50) in test [1] (read-out: IC50) came out at 3 µM. The same compound displayed a Fold increase in the test listed under Homo sapiens of 2. In addition, the CC50 in the test with MT4 is 32 µM; with KB it was 50 µM.

As for `COc1cc(/C=C/C(=O)CC(=O)/C=C/c2ccc(O)c(OC)c2)ccc1O` [CURCUMIN], the half-maximal inhibitory concentration (IC50) in test [1] (read-out: IC50) was 30 µM. In the test filed under Homo sapiens, this compound displayed a Fold increase of 1. The CC50 was 7.4 µM in the test on MT4 and 16 µM in the test on KB.

Take `COc1ccc(/C=C/C(=O)/C=C/c2ccc(OC)c(OC)c2)cc1OC`: the IC50 in test [1] (read-out: IC50) was > 100 µM. In the test listed under Homo sapiens, this compound showed a Fold increase of 1.1. Also, the CC50 in the test on MT4 was 4.1 µM; in the test on KB, 6.7 µM.

`O=C(/C=C/c1ccc(O)cc1)c1ccc(O)cc1O` [ISOLIQUIRITIGENIN]: the IC50 in test [1] (read-out: IC50) is > 100 µM. In the test listed under Homo sapiens, the Fold increase is 1.7. For the same compound, the results for the CC50 in the test with MT4 and with KB were 7.4 µM and 12 µM, respectively.

Turning to `O=C(/C=C/c1ccc(O)c(O)c1)c1cccc(C(=O)/C=C/c2ccc(O)c(O)c2)c1`, the half-maximal inhibitory concentration (IC50) in test [1] (read-out: IC50) turned out to be 0.8 µM. The compound further had a Fold increase in the test filed under Homo sapiens of 1.2. In addition, the CC50 with MT4 turned out to be 5 µM; in the test on KB it was 5.8 µM.

Regarding `Nc1nc[nH]n1` [AMITROLE], the IC50 in test [1] was determined as 0.17 µg/mL. The same compound displayed a Fold increase in the test listed under Homo sapiens of 1.1. The CC50 with MT4 and with KB was 100 µM in each case.

For `O=C(/C=C/c1ccc(O)c(O)c1)c1ccc(O)cc1`, the half-inhibitory concentration (IC50) in test [1] (read-out: IC50) turned out to be 1.3 µM. Also, the Fold increase in the test listed under Homo sapiens turned out to be 1.6. In addition, the CC50 with MT4 stood at 4.4 µM; in the test with KB, 5.9 µM.

As for `O=C(/C=C/c1ccc(O)c(O)c1)c1ccccc1`, the IC50 in test [1] (read-out: IC50) amounted to 2.3 µM. In the test filed under Homo sapiens, this compound registered a Fold increase of 1.3. Moreover, the results for the cytotoxic concentration (CC50) in the test with MT4 and with KB were 1.7 µM and 3.1 µM, respectively.

As to `O=C1/C(=C/c2ccc(O)c(O)c2)CSC/C1=C\c1ccc(O)c(O)c1`, the IC50 in test [1] (read-out: IC50) is 0.2 µM. In the test filed under Homo sapiens, this compound registered a Fold increase of 1.1. For the same compound, the CC50 in the test with MT4 is 4 µM; in the test on KB, 3.9 µM.

Regarding `O=C(/C=C(O)/C=C/c1ccc(O)c(O)c1)/C=C/c1ccc(O)c(O)c1`, the IC50 in test [1] (read-out: IC50) came to 0.7 µM. The same compound had a Fold increase in the test filed under Homo sapiens of 1.1. Besides, the cytotoxic concentration (CC50) came to 17 µM in the test with MT4 and 4.1 µM in the test on KB.

Consider `O=C1/C(=C/c2ccc(O)c(O)c2)CC/C1=C\c1ccc(O)c(O)c1`, for which the IC50 in test [1] (read-out: IC50) was determined as 1 µM. In addition, the Fold increase in the test listed under Homo sapiens amounted to 4. The CC50 with MT4 was 15 µM; in the test on KB it was 17 µM.

Regarding `O=C(/C=C(O)/C=C/c1ccccc1)/C=C/c1ccccc1`, in test [1] (read-out: IC50), the IC50 was > 100 µM. For the same compound, in the test filed under Homo sapiens, the Fold increase stood at 0.8. Moreover, the CC50 in the test with MT4 is 41 µM; in the test on KB, 29 µM.

For the compound `COc1cc(/C=C2\CCC/C(=C\c3ccc(O)c(OC)c3)C2=O)ccc1O` [CYCLOVALONE], in test [1] (read-out: IC50), the half-maximal inhibitory concentration (IC50) was > 100 µM. Also, the Fold increase in the test listed under Homo sapiens came to 1.8. For the same compound, the CC50 in the test on MT4 turned out to be 2.4 µM; in the test on KB it was 6.7 µM.

Regarding `COc1ccc(/C=C/C(=O)/C=C(O)/C=C/c2ccc(OC)c(OC)c2)cc1OC`, the IC50 in test [1] (read-out: IC50) was > 100 µM. The Fold increase in the test listed under Homo sapiens came out at 1.4. For the same compound, the 50% cytotoxic concentration (CC50) in the test on MT4 came out at 4.1 µM; in the test with KB it was 2 µM.

Regarding `COc1cc([C@@H]2c3cc4c(cc3[C@@H](O[C@@H]3O[C@@H]5CO[C@@H](C)O[C@H]5[C@H](O)[C@H]3O)[C@H]3COC(=O)[C@H]23)OCO4)cc(OC)c1O` [ETOPOSIDE], the cytotoxic concentration (CC50) in the test on MT4 was 0.08 µM; in the test on KB it was 0.1 µM.

As to `O=C(/C=C/c1ccc(O)c(O)c1)c1ccc(O)cc1O` [BUTEIN], in test [1] (read-out: IC50), the IC50 is 20 µM. In the test filed under Homo sapiens, this compound came in with a Fold increase of 2.2. Moreover, the cytotoxic concentration (CC50) with MT4 is 5.3 µM; with KB it was 9.1 µM.

In the case of `O=C(/C=C/c1ccc(O)cc1)c1cccc(C(=O)/C=C/c2ccc(O)cc2)c1`, in test [1] (read-out: IC50), the IC50 stood at 30 µM. The Fold increase in the test filed under Homo sapiens amounted to 1.2. Besides, the CC50 in the test on MT4 was 35 µM; with KB it was 22 µM.

`O=C(/C=C/c1ccc(O)c(O)c1)/C=C/c1ccc(O)c(O)c1`: in test [1] (read-out: IC50), the IC50 came to 0.6 µM. For the same compound, in the test filed under Homo sapiens, the Fold increase was found to be 1.1. For the same compound, the CC50 in the test on MT4 was 38 µM; in the test on KB, 21 µM.
